{
  "source": "ChEMBL document CHEMBL2176974",
  "about": "“A bactericidal guanidinomethyl biaryl that alters the dynamics of bacterial FtsZ polymerization” (J Med Chem, 2012)",
  "key": {"[1]": {"target": "T1, Cell division protein FtsZ (Staphylococcus aureus) (UniProt P0A031)", "T1 sequence (whole entry)": "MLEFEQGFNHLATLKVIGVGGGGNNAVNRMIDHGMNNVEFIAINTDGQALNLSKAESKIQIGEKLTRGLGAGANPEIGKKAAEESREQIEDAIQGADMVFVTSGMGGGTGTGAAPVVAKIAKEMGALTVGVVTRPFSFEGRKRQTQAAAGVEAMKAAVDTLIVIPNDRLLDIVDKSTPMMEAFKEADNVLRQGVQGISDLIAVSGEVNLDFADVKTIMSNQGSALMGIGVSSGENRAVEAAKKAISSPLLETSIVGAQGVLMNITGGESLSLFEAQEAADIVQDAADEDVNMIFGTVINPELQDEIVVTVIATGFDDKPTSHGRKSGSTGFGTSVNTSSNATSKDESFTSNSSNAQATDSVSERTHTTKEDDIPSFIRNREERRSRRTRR", "test": "Binding affinity to Staphylococcus aureus FtsZ expressed in Escherichia coli BL21 (DE3) at 40 uM by fluorescence anisotropy BoGTPgammaS competition assay", "outline": "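Competition: 1 μM BODIPY-GTPγS with 0 or 5 μM SaFtsZ and compound at 0–40 μM in 50 mM Tris·HCl pH 7.4, 50 mM KCl, 2 mM magnesium acetate. After 5 min at 25 °C, anisotropy read at excitation 488 / emission 510 nm, 4 nm bandwidths, triplicate. Unlabeled GTP used as the positive control.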"}, "[2]": {"tested_on": "Streptococcus pyogenes", "test": "Antimicrobial activity against Streptococcus pyogenes Strep A ATCC 19615 incubated for 24 hrs by broth microdilution method", "format": "functional", "details": "Strep A ATCC 19615, 24 h", "outline": "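CLSI broth microdilution. Log-phase bacteria at 10⁵ CFU/mL were exposed to 2-fold serial dilutions (64 to 0.016 μg/mL) in cation-adjusted Mueller-Hinton broth, 5% defibrinated sheep blood added for Streptococcus. Incubated aerobically 24 h at 37 °C. Growth read as OD600; MIC taken as the lowest concentration giving 90% growth inhibition.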"}},
  "note": "Activity calls are given as the source filed them. The calls are words filed in the database; no cut-off is given here.",
  "data": [
    {"compound": "CC(C)(C)c1ccc(-c2cccc(CNC(=N)N)c2)cc1", "values": [
      {"measurement": "Activity", "setting": "[1]", "result": "inactive"},
      {"measurement": "MIC", "setting": "[2]", "result": 2, "unit": "µg/mL"}
    ]}
  ]
}
